{"source": "PubChem BioAssay AID651787", "about": "(The Scripps Research Institute Molecular Screening Center, 2012)", "note": "In all, about 2,400 compounds went through this assay and about 1,200 (50%) were called active. So high a share suggests a set chosen from earlier hits. These entries were drawn from the full list. Values without a mark were called inactive.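 The calls were made as follows: active = activation above the run cutoff, the mean activation over all tested wells plus 3 SD (cut at about 12% in these data); inactive = the rest.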"}
{"assay": "calcium rise in parental Ga16 cells – cell-based, fluorescence, CHO-Ga16 parental line, counter-screen for hTAAR1 agonist project (AID 651787);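 also: 0% = DMSO wells and 100% = maximal ATP response on the peak over basal ratio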", "settings": "Fluo-8 calcium fluorescence, at 3 µM, stronger effect = higher value, normalized to maximal ATP response, DMSO zero", "procedure,_shortened": "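Test system: Parental CHO cells stably overexpressing Gα16, lacking hTAAR1 | Input: 750 cells in each well | Compound dosing: One dose of 3 µM (nominal) | Timing: 17-24 h seeding, dye 75 min 37 °C, 30 min RT | Measured by: Fluo-8 calcium-dye fluorescence | Read-out basis: % activation from peak-to-basal fluorescence ratio, DMSO to ATP scale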"}
{"smiles": "CCC(c1nnnn1Cc1ccco1)N(CCc1ccccc1)Cc1cc2ccc(OC)cc2[nH]c1=O", "note": "(stereo not drawn)", "activation": "4.24%"}
{"smiles": "Cc1ccc(Sc2cc(N3CCOCC3)nc(-c3ccccc3)n2)cc1", "activation": "4.27%"}
{"smiles": "O=C1C=C(c2ccc(Cl)cc2)C(=O)N1Nc1ccccc1", "activation": "46% (active)"}
{"smiles": "c1ccc2c(c1)C(=NC1CCCCC1)NC2=NC1CCCCC1", "activation": "59.9% (active)"}
{"smiles": "O=C(O)C1CC=CCC1C(=O)NCCc1ccccc1", "note": "(stereo not drawn)", "activation": "0.16%"}
{"smiles": "NC(c1ccccc1)c1csc(NC(=O)Nc2cccc(C(F)(F)F)c2)n1", "note": "(stereo not drawn)", "activation": "37% (active)"}
{"smiles": "COc1ccc(C(N)c2csc(NC(=O)Nc3cccc(C(F)(F)F)c3)n2)cc1", "note": "(stereo not drawn)", "activation": "22.4% (active)"}
{"smiles": "Cc1ccc(O)c(NC(=S)NC(=O)COc2ccc(Br)cc2)c1", "activation": "101% (active)"}
{"smiles": "COc1ccc(C(=O)NNC(=S)NC(=O)c2ccccc2)cc1", "activation": "94.4% (active)"}
{"smiles": "CN(C)CCCN(C(=O)c1ccc(S(=O)(=O)N2CCCCCC2)cc1)c1nc2ccc(Br)cc2s1", "activation": "36.2% (active)"}
{"smiles": "CCCCc1c(-c2ccc(Br)cc2)ncn1CCc1ccccc1OC", "activation": "13.2% (active)"}
{"smiles": "Oc1ccc2ccc3cccc[n+]3c2c1", "activation": "126% (active)"}
{"smiles": "O=C(O)C1C2C=CC(O2)C1C(=O)NCCc1cccc(Cl)c1", "note": "(stereo not drawn)", "activation": "2.07%"}
{"smiles": "NC(Cc1ccccc1)c1csc(Nc2cc(Oc3ccccc3)ncn2)n1", "note": "(stereo not drawn)", "activation": "39% (active)"}
{"smiles": "CCCCCCCCCCOC(=O)Cn1c(COc2ccc(C)cc2)[n+](C)c2ccccc21", "activation": "76.5% (active)"}
{"smiles": "Cc1ccc(NC(=O)CCN2CCc3ccccc3C2)cc1", "activation": "10.8%"}
{"smiles": "Cc1cccc(NC(=O)C(C)N2C(=O)C3C4CC(C(Br)C4Br)C3C2=O)c1", "note": "(stereo not drawn)", "activation": "25.2% (active)"}
{"smiles": "CCCc1cc(C(=O)Nc2ccc(C(=O)OC)cc2)cs1", "activation": "4.88%"}
{"smiles": "O=C(c1noc2c1CCCC2)N1CCc2ccccc2C1", "activation": "3.31%"}
{"smiles": "O=C(COC(=O)Cc1ccccc1F)NCCc1ccccc1", "activation": "0.47%"}
{"smiles": "c1ccc(CCN2CN=C(Nc3nc4ccccc4o3)NC2)cc1", "activation": "0.14%"}
{"smiles": "CN(C)CCCN(C(=O)c1ccc(S(=O)(=O)N2CCCc3ccccc32)cc1)c1nc2ccc(F)cc2s1", "activation": "37.7% (active)"}
{"smiles": "CCCCCc1c(Cc2ccccc2)ncn1CCc1ccccc1OC", "activation": "17% (active)"}
